Assay results reported in BindingDB's records for doi:10.1021/acs.jmedchem.0c02249 (Lundbeck Research Usa, 2021).

Assays:
P2X purinoceptor 7 [1] = target: T1, P2X purinoceptor 7 (Homo sapiens, UniProt Q99572); experiment: Antagonist activity at human P2X7 receptor expressed in HEK293 cells assessed as inhibition of BzATP-induced calcium-flux measured after 60 mins by FLIPR analysis
T1 sequence (Q99572 whole entry): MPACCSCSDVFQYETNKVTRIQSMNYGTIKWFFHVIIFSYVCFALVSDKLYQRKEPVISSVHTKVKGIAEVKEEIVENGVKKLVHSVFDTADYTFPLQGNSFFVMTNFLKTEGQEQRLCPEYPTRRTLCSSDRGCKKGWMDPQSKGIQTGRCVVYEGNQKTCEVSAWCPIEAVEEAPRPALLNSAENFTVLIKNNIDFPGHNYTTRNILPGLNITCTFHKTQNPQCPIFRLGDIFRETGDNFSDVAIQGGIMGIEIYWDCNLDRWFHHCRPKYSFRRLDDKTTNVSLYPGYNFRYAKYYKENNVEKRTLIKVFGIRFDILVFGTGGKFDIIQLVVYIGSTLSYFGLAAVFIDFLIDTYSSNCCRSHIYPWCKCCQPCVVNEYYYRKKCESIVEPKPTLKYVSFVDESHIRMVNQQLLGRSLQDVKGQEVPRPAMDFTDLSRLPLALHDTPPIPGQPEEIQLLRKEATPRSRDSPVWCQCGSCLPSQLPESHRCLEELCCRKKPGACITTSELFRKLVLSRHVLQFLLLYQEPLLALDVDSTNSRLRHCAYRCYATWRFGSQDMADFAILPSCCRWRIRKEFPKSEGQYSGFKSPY

P2X purinoceptor 7 [2] = target: T2, P2X purinoceptor 7 (Rattus norvegicus, UniProt Q64663); experiment: Antagonist activity at rat P2X7 receptor expressed in HEK293 cells assessed as inhibition of BzATP-induced calcium-flux measured after 60 mins by FLIPR analysis
T2 sequence (Q64663 whole entry): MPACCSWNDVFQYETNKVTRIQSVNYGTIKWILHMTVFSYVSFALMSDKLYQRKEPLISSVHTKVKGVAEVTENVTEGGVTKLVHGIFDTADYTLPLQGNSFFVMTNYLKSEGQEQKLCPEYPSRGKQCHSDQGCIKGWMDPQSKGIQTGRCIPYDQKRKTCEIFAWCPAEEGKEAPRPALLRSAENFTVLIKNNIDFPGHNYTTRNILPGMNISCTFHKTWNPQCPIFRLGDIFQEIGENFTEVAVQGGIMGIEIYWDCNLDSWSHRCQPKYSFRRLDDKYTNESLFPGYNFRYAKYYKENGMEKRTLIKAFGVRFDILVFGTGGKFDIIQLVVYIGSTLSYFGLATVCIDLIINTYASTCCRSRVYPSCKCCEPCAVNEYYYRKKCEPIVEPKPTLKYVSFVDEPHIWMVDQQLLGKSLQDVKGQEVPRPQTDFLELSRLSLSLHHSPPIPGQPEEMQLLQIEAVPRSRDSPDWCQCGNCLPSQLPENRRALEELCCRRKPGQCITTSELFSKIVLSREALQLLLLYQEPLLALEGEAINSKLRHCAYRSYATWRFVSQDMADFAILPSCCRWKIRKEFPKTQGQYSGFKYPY
How it was run: (§1)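 Stable rat or mouse P2X7 HEK293 cells in HBSS/20 mM HEPES/2.5 mM probenecid/0.05% BSA, pH 7.4, were loaded with Fluo-4 NW (37 °C 30 min, RT 30 min). After 30 min at RT, calcium fluorescence was read by FLIPR; n ≥ 3.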

P2X purinoceptor 7 [3] = target: T3, P2X purinoceptor 7 (Mus musculus, UniProt Q9Z1M0); experiment: Antagonist activity at mouse P2X7 receptor expressed in HEK293 cells assessed as inhibition of BzATP-induced calcium-flux measured after 60 mins by FLIPR analysis; how it was run: as §1
T3 sequence (Q9Z1M0 whole entry): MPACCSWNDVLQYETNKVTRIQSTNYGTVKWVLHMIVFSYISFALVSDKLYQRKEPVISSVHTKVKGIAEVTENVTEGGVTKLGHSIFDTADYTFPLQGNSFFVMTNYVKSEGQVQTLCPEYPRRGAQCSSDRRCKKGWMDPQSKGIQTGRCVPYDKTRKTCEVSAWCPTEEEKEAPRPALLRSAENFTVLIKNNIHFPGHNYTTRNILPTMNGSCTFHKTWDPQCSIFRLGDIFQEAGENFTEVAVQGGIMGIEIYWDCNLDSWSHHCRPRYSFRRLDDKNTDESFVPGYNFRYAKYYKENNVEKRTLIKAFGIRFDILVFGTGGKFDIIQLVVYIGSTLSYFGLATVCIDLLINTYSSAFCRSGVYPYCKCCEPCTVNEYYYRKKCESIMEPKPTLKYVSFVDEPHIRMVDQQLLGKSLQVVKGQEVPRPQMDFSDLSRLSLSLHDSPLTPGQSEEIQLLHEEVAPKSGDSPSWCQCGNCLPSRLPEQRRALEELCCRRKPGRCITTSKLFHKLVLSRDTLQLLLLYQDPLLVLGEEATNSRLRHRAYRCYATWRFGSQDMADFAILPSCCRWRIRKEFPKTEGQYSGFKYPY

P2X purinoceptor 7 [4] = target: T2, P2X purinoceptor 7; experiment: Displacement of [3H]-A-804598 from rat P2X7 receptor expressed in HEK293 cell membrane by in vitro binding assay

CCOc1ccc(Nc2ccc(/C(=C3C=C/C(=[N+](/CC)Cc4cccc(S(=O)(=O)[O-])c4)C=C/3C)c3ccc(N(CC)Cc4cccc(S(=O)(=O)O)c4)cc3C)cc2)cc1 [E133]
IC50 (P2X purinoceptor 7 [1]): 5.8 µM | IC50 (P2X purinoceptor 7 [2]): 200 nM | IC50 (P2X purinoceptor 7 [3]): 1300 nM | Ki (P2X purinoceptor 7 [4]): 1000 nM
